The EternaBench riboswitch data

Tested on: MS2 coat protein
Assay: apparent Kd, MS2 coat protein; higher = weaker binding; RNA-MaP array; FMN 200 µM where present
Summary of the method: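 Designs on Illumina sequencing-chip clusters, transcribed by stalled E. coli RNA polymerase, were exposed to SNAP-549-labelled MS2 coat protein in doubling steps from 0.7 or 1.5 nM up to 3 µM, without and then with constant ligand. The buffer held 100 mM Tris-HCl pH 7.5, 80 mM KCl, 4 mM MgCl2, BSA, DTT, yeast tRNA and Tween-20. Apparent Kd values are medians of filtered per-cluster binding-curve fits to green signal normalised to red-channel RNA signal and control-cluster median Fmax.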

[1] = designed as: OFF switch for flavin mononucleotide, no ligand
[2] = ligand present: flavin mononucleotide, designed as: OFF switch for flavin mononucleotide
[3] = designed as: ON switch for flavin mononucleotide, no ligand
[4] = ligand present: flavin mononucleotide, designed as: ON switch for flavin mononucleotide

| Sequence | apparent Kd [1] [nM] | apparent Kd [2] [nM] | apparent Kd [3] [nM] | apparent Kd [4] [nM] |
| --- | --- | --- | --- | --- |
| GUGAAACAUGAGGAUCACCCAUGUGAGGAUAUGUUUUAGUACUGGAGACAGUACAUCUAUAGAAGGCACAAUGG | 68.2 | 89.1 | – | – |
| GAUACACAUGAGGAUCACCCAUGUGAGGAUAUGCGUACGUUGUCCGUAGGCGACGUGCGCAGAAGGCGCUUGGU | 72.2 | 75 | – | – |
| GGUGGGUUGCUACCGGCACAUGAGGAUCACCCAUGUUUUGGGAAGGAUAUGGUACCUAUUUGGUACCAGAAGGUCCCGUUGGUG | – | – | 330 | 239 |
| AUAAUAGAGUCAGGAUAUGGACAUGAGGAUCACCCAUGUGCAGGGAUCCUCCCAGAAGGGACAUCUAAACAAAAGGCGCUAUCC | 307 | 147 | – | – |
| ACAACAAAGUGAGGAUAUACAUAAUUCAUAACUGUAGAAGGCACAAACCUCAAUACAUGAGGAUCACCCAUGUUAUAUAUCUAA | 34.8 | 38.5 | – | – |
| GAUUGAACCCAGAAGGCAUGAUCCACAUGAGGAUCACCCAUGUCGGUGAUGAGGAUAUGGCAUCGUCGCGCAGGGCACUAAUGA | – | – | 590 | 119 |
| GACACUAUGUUUGUCAGAUAGAGAGAGGAUAUGGGUUAUGAGACAUGAGGAUCACCCAUGUUUAUUCAGAAGGCUCGAGUACGA | – | – | 90.9 | 11.8 |
| CAGACGUGAGGAUAUCUGAUGUCUAACUUCGGUUAGACAUCAGAGAAGGCACAUGAGGAUCACCCAUGUCUGAA | 76.8 | 309 | – | – |
| CUUUUGUGAGGAUAUUAGUAGUAAAUAAAUAAAAUUACUUCUGAGAAGGCACAUGAGGAUCACCCAUGUUCCUC | 30.6 | 123 | – | – |
| GUUCGUUUGAUAGGAUAUCGCUAUACAUGAGGAUCACCCAUGUUUACCACGCUGGUUUUUCGUACCGAGAAGGAUUCUGAUGAU | – | – | 40.2 | 36.2 |
| UUGCAGUGCGGGUAGGAUAUGUAGGGUGGUACAUGAGGAUCACCCAUGUGUCCACCCUUCGACCGGCAGAAGGGCCUAUCACUGC | – | – | 17.1 | 15.6 |
| CGACAGCACACAGGAUAUCCUCGACUUUGUCGAGGAGAAGGGUGUAAACAUGAGGAUCACCCAUGUAUGCUGUCGAAAUUUAAU | – | – | 308 | 30.7 |
| GUGUAGACAGGAUAUGCUUUGAGCAUAUGAGAGUAUGCUCUACAUGAGGAUCACCCAUGUAGAAGGGUCUACAC | 11.9 | 12.5 | – | – |
| GGGAGUGGAGGGAAUAACAUGAGGAUCACCCAUGUAUGGGAGAGAAGGCAGGUCGGAGGGCGAUCUGAGGAUAUUUAGACUCUU | – | – | 8.99 | 8.08 |
| UGUCUGAUCUAAUAACAUGAGGAUCACCCAUGUGUUCACAACUAGGAUAUCGAUUGUUAAGAAAUCGAGAAGGAGUAUACAUUA | 44.8 | 50.8 | – | – |
| AGCCAACAUGAGGAUCACCCAUGUCUACAGGAUUAAGGAUAUGGGCAGGGCUUCCCUGCACUAGAAGGUGAUCGAA | – | – | 153 | 214 |
| GUUAUUGACAAGAAGGCAUACAUGAGGAUCACCCAUGUUCUACAUGGAUAAUGAGGAUAUUGCCAAUACAUGAGGAUCACCCAG | 68.3 | 77.5 | – | – |
| AACAAUUAGUAAGGAUAUACUAGCGAUUAGCUUGUAGAAGGUACAGUCUUAUGUAUAACAAAUUAACAUGAGGAUCACCCAUGU | – | – | 10.4 | 7.88 |
| GUAAUACAUGAGGAUCACCCAUGUCAAUGUAGUCGAGGAUAUGGGUAGCUAUGAGGCUUACUAGAAGGCGACGAGC | – | – | 210 | 39.3 |
| UGUUGUAUUACAGGAUAUCUAUGGUUUUUAUUUAGAGAAGGGUAUUCACAUGAGGAUCACCCAUGUAUAUACGAGGAAGUUGUG | – | – | 57.5 | 63.7 |
| UUUAUAUUCAGAGGAUAUUAAUGUUGUAUAAUAUAAGAAGGCUGUUUGUUUUGUAAAGUUAUUAUACAUGAGGAUCACCCAUGU | – | – | 20.6 | 16.9 |
| AUGUAUCACACAGGAUAUACAUGAGGAUCACCCAUGUGUCCUCCGUAAUUGACACCAAUUACGCUGUAGAAGGGUGUGAUACAU | 274 | 204 | – | – |
| GAGUGACAUGAGGAUCACCCAUGUGAGGAUAUCGGACGGACCAAAUUAACAACAAACGCGAGAAGGCACAUCGG | 76.4 | 79.5 | – | – |
| UGCAUUACUUAGAAGGGAUAUAUAUAAUUUUAAUCAGGAUAUAGAUACAAUACAACAUGAGGACAUGAGGAUCACCCAUGUAUU | – | – | 19.9 | 14 |
| CUCUAGUGAGGAUAUCAGUAGUAAAAAAAUAAAAUUACUACUGAGAAGGCACAUGAGGAUCACCCAUGUCUUUC | 87.1 | 46.5 | – | – |
| UGGCACCGAGGAUAUACAUGAGGAUCACCCAUGUUCGGAAAGCAUACGGUGGCUUGCUGUAGAAGGCGGGCCAC | 16.2 | 13 | – | – |
| CCUGUGUGAGGAUAUGGUGUUAAAAAAAAAAAAUAGCUCCUCCAGAAGGCACAUGAGGAUCACCCAUGUCGUGG | 33.5 | 69.2 | – | – |
| AAGAAACAUGAGGAUCACCCAUGUAAGAUAAACACAGGAUAUGCGAAAAGAAACAAAGAAGCAGAAGGGUGAAGAA | – | – | 68.2 | 19.7 |

| Sequence | apparent Kd [1] [nM] | apparent Kd [2] [nM] | apparent Kd [3] [nM] | apparent Kd [4] [nM] |
| --- | --- | --- | --- | --- |
| CAGAAGUCAGGAUAUCCAUGGCGGCACUUGCGUGGUGGCGUGGAGAAGGGACAUGAGGAUCACCCAUGUAAAGU | 58.7 | 61.7 | – | – |
| GAGGCCCAAACAUGAGGAUCACCCAUGUGUUUAGUCCUCACAUAGGAUAUCCACACGAGAAGUGUGGAGAAGGAUGAGGGCGUC | 49 | 101 | – | – |
| UAAAUCGGAGGAUAUACAUGAGGAUCACCCAUGUAAUCGCGUUGGCAUCGGUGGGUUAGUAGAAGGCUGUAAAU | 30.5 | 45.3 | – | – |
| AAACAUGUCCGAGGAUAUCUGGAAACAUUUUCAAGAGAAGGCGGACAUGAGGAUCACCCAUGUCUCUCCUCAUCAACUAUAAAU | 8.24 | 60.6 | – | – |
| UACAUGUGAGGAUAUUAGAUCGCUAACUGGCGGGAGCGAUCUGAGAAGGCACAUGAGGAUCACCCAUGUGUCGU | 16.9 | 40.2 | – | – |
| UUGUAGUGCGUAGGAUAUCAUUGAGGGUCACCCUGAGAAGGACGUGAGGACAUGAGGAUCACCCAUGUGGAUCACCCAUGUCAU | 305 | 462 | – | – |
| GGAUUACAUGAGGAUCACCCAUGUGAGGAUAUCGAUGUCCUCCCUCCCGUGCGGGACUCGAGAAGGCACUUGGA | 51.9 | 78.8 | – | – |
| CUCUUGUUAGGAUAUCAAACCAGUGACGGAACCACUGGAAGUGAGAAGGGACAUGAGGAUCACCCAUGUAAGAA | 55.6 | 113 | – | – |
| AAUUAAUUAAUUAAUAUACAUGAGGAUCACCCAUGUAAGAUCAAGGAUAUCAGCUCGAUUAGAGCUGAGAAGGUGAUCACAUGU | – | – | 357 | 501 |
| GGAUAGGACAGAGGAUAUACGUGCUAGAGAUACUAGCAAAAUUUCGUCACAUGAGGAUCACCCAUGUAGAAGGCUGUCCUAUCG | 5.02 | 7.65 | – | – |
| UCCUUGUCCUGAGGAUAUCCGUGGUUACCGACAGGAGAAGGCAGGACAUGAGGAUCACCCAUGUACCCAGAAAACGUGCAGAGU | 133 | 210 | – | – |
| UGAUCGAGAGAUCUUAGAUUCUGGUAGGAUAUACAUUAUGUUUGAAAUACAUGAGGAUCACCCAUGUAGAAGGACUAGAGUCUA | 6.71 | 11.7 | – | – |
| AAAAAACAUGAGGAUCACCCAUGUAAAAAAAAUGGAGGAUAUUGGAAAAAAAAAAAAAAACGAGAAGGCUAAAAAA | – | – | 84.4 | 71.1 |
| UAUUAGUGAGGAUAUGAGUCGUAGAACAAUAGUACUACGUCUCAGAAGGUACAUGAGGAUCACCCAUGUUCCUC | 19 | 22.8 | – | – |
| CCGGAUACGGGUAGCCUGACAUGAGGAUCACCCAUGUGAUCCUAGGAUAUGGAUCCUAAUUGGAUCCAGAAGGAGGUUGGCUAC | – | – | 860 | 436 |
| CGUGCGUAUGUGAGGAUAUGCUGGUCCUUGGCUCGGCAGAAGGCACAUGAGGAUCACCCAUGUGGUGUCGUACC | 21.9 | 58.6 | – | – |
| AUUAUUGACAUAGGAUAUUGUUACAUGAGGAUCACCCAUGUUAUUUGGGAACUAGGAAUAUUUUACAAGAAGGAUGUUGUUAAA | – | – | 91 | 79.3 |
| AUGCUAGUGUGAGGAUAUUAACAUGAGGAUCACCCAUGUUGGAAGUACAUGACAUGAGGUACAUUUAAGAAGGUACAUUAGCAU | 69 | 77.1 | – | – |
| AUAGAAGACUAGAAGGAGGUUUAAUAAUAUUGUCGAGGUAUUGUUGAAUUUAGGAUAUGGGACAUGAGGAUCACCCAUGUUUUG | – | – | 24 | 16.2 |
| AUGCUAUACGAAGGAUAUGGUUACAUGAGGAUCACCCAUGUUAUGAUUGGGUACAUGAAAAGGUUCCAGAAGGUCGUAUAGCUA | 1210 | 736 | – | – |
| UAAACAUGAGGAUCACCCAUGUAAUGAUCGGUUGAUGAAAGUGAGGAUAUACAAAAUUUUAUGGAGUAGAAGGCACUGGGUUCU | – | – | 49.9 | 40.3 |
| UGUCGGAGCAGAGGAUAUUACAUGAGGAUCACCCAUGUAUGAACCAAUAGCUUGAAACAGCAAUGUAAGAAGGCUGCUCCGACA | 7.66 | 84.2 | – | – |
| UCGUUGUCAGGAUAUCGUGUAUUCAACUUUAGUUUUAUAUUCGAGAAGGGACAUGAGGAUCACCCAUGUUACGU | 133 | 257 | – | – |
| ACAUUUUAUGCAGGAUAUUGACAUAUAUUUAAACAAGAAGGGCAUUACAUGAGGAUCACCCAUGUUAUAAUGGUAUAUAAGUUC | 21.4 | 19.2 | – | – |
| GCACGGUAAGUGAGGAUAUACCUCUGGAUACAGAGGUAGAAGGCACAUGAGGAUCACCCAUGUUCCAGCCGUGC | 17.9 | 74.8 | – | – |
| AAUAACAGAGGAUAUACUGUUUUAUGUGUUUAUUGUUUUGAACAUGAGGAUCACCCAUGUAGAAGGCUGAAUGA | 26.1 | 26.2 | – | – |
| GGAGACCUCACAGGAUAUGCUGGACUUUGUCCAGCAGAAGGGUGAACAUGAGGAUCACCCAUGUUGGUCUCCAAAAUAUUUAAU | – | – | 882 | 108 |
